High-throughput results (PubChem)
CHT inh = inhibits the human high affinity choline transporter; Q9GZV3; CHT-expressing cells, membrane potential dye, choline response; hits give low values; B-score at 10 µM; 310,000 tested, 0.86% active; AID 488975;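 active = B-score over 3 SD under the library average, and starting fluorescence ratio not unusually high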;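 also: choline stimulus applied at its EC90 after an EC20 pre-addition; B-score computed on integrated fluorescence ratio after choline addition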
NR2E3 ag-1 = activates human photoreceptor nuclear receptor NR2E3; inhibition of corepressor binding, % at 4.78 µM; AID 2300; Q9Y5X4; 320,000 tested, 0.12% active; GST-NR2E3/biotin-RetCOR TR-FRET, 1536-well;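 active = percent inhibition above the cutoff of mean plus 3 SD of all tested compounds, set per screening campaign, cut at about 20% in these data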;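 also: 0% = DMSO wells and 100% = biotin wells as full block of FRET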
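Material – GST-tagged NR2E3 plus biotinylated RetCOR corepressor · Quantity – NR2E3 fusion 1.35 nM · Times – 5 h incubation at 4 °C · Medium – pH 7.5 Tris-based buffer · Technique – TR-FRET, Eu(K)-anti-GST donor, streptavidin-D2 acceptor, ex 340, em 617/671 nm · Benchmarks – high control biotin, low control 0.6% DMSO · Format – 1536-well plates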
NR2E3 ag-2 = agonists of human NR2E3 nuclear receptor; inhibition of corepressor binding, % at 3.98 µM; Q9Y5X4; 360,000 tested, 0.35% active; CHO-S Gal4-NCOR/VP16-NR2E3 two-hybrid, luciferase;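 active = inhibition above the mean of all tested compounds plus 3 SD, cut at about 70% in these data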;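 also: 0% = DMSO with NR2E3 transfected cells and 100% = cells lacking NR2E3 construct; higher means lower luciferase signal from less NR2E3 corepressor binding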
NR2F2 inh = inhibitors of human COUP-TFII (NR2F2); P24468; HEK293T NGFI-A luciferase reporter, luminescence; inhibition, % at 8.6 µM; 370,000 tested, 0.7% active; AID 686940;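 active = inhibition above a per-plate cutoff, mean inhibition of test wells between control levels plus 3 SD, cut at about 38% in these data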;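 also: cells cotransfected with COUP-TFII expression vector driving the NGFI-A reporter; 0% = median of COUP-TF2 test wells and 100% = reporter-only cells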
GalR3 antag = blocks the human galanin receptor 3; O60755; HEK293 GalR3-CNG cAMP membrane potential fluorescence; galR3 body fused to GalR1 C-terminus; inhibition, % at 3 µM; 360,000 tested, 0.44% active; AID 651719;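 active = inhibition above the screen-wide average plus 3 SD, cut at about 13% in these data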;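 also: forskolin and galanin both at EC90 stimulate the cells; cAMP rise reported by CNG channel membrane potential dye signal; 0% = forskolin plus galanin with DMSO and 100% = forskolin alone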
Target sequence (O60755 1-299 limits assumed): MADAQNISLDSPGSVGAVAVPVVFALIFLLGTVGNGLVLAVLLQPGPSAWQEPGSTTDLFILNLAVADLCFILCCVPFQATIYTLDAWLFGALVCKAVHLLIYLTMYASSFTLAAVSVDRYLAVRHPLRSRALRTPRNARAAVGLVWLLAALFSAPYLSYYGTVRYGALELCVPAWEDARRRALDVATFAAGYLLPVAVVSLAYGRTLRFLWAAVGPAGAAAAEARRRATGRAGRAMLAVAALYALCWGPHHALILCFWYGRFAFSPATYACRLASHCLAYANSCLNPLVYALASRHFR
CHT allo act = allosteric activators of human choline transporter CHT. CHT-expressing cells, membrane potential dye, choline EC20; hits give high values; LV-AA mutant CHT in HEK293 cells. B-score at 10 µM. 310,000 tested, 0.49% active. Q9GZV3;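 active = initial fluorescence not abnormally high and integrated response B-score, plate-corrected, over 3 SD above library mean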
CHT activ conf = human CHT activation, confirmatory screen. shares compounds with CHT allo act. CHT-expressing cells, membrane potential dye fluorescence (FDSS); % of choline EC20–EC90 response window; HEK293 expressing CHT LV-AA mutant; choline added at its EC20. activation, % at 10 µM. 2,500 tested, 91% active;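 active = primary screen active, with duplicate mean activation above negative control mean plus 3 SD, cut at about 11% in these data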
HEK293 MP dye = activity in parental HEK293 cells lacking CHT. 2,500 tested, 62% active. shares compounds with CHT allo act. ratio readout change at 10 µM, hits read low. membrane potential dye fluorescence (FDSS); measured after EC20 choline addition. AID 623908;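 active = duplicate-averaged ratio beyond 3 SD from buffer wells, up or down, though filed actives are nearly all decreases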
Numbers without * were called inactive; i = inactive; · = not tested or not shown. Most compounds without a hit are left out; they make up all but 2.3% or so of the library.

SMILES	CHT inh	NR2E3 ag-1	NR2E3 ag-2	NR2F2 inh	GalR3 antag	CHT allo act	CHT activ conf	HEK293 MP dye
COc1ccccc1NC(=O)CSc1nnnn1-c1ccccc1OC	i	1	-21	17	-1	i	·	·
CN1CCN(c2nc3c(c(=O)n(C)c(=O)n3C)n2CCSc2nnnn2-c2ccccc2)CC1	i	3	-20	-9	-1	7.2*	52*	-71*
O=c1c2ccccc2nc(SCCN2CCCCC2)n1CCc1ccccc1	i	6	-33	-6	-4	7.8*	4	-27*
CCCOc1ccc(-c2cc(C(C)=O)c3n(c2=O)CCC3)cc1	·	·	·	-6	·	·	·	·
Cc1ccc2ncnc(Nc3cccc(C(=O)O)c3)c2c1	i	5	-7	-4	-1	i	·	·
N#CC(C#N)=C1c2cc(S(=O)(=O)NCCO)ccc2-c2ccc(S(=O)(=O)NCCO)cc21	i	-2	6	-3	-4	9.5*	54*	-52*
C[n+]1cccc2c(Br)ccc([O-])c21	i	-5	-36	17	-4	6.4*	58*	-48*
CCN1C(=NCC2CC2)N[C@@H](c2cccc(C(F)(F)F)c2)C(C(=O)OC)=C1C	i	3	17	·	·	11*	25*	i
N#C/C(=C\c1c(N2CCCCC2)nc2ccccn2c1=O)C(=O)NC1CCS(=O)(=O)C1 (stereo not given)	i	-1	-27	0	0	13*	0	-62*
Cc1cc(C)cc(C(=O)OCCCN(C)C2CN(Cc3cn(Cc4ccc([N+](=O)[O-])cc4)nn3)S(=O)(=O)C2)c1 (stereo not given)	·	·	·	31	·	·	·	·
O=C(NCc1cccnc1)O[C@H]1CC[C@@]23CCCN2C(=O)CCC[C@H]3C1	·	·	·	-16	·	·	·	·
COC(=O)C1CN(Cc2cn(Cc3ccc(OC)cc3)nn2)CCS(=O)(=O)N1Cc1ccccc1 (stereo not given)	·	·	·	6	·	·	·	·
COCCCNC(=O)c1ccc2c(c1)NC(=O)C(C)(C)O2	·	·	·	25	·	·	·	·
O=C(NCCc1ccccc1)OCc1cn(-c2cccc(C(F)(F)F)c2)nn1	·	·	·	-9	·	·	·	·
CN1CCN(c2ccccc2NC(=O)c2cccc([N+](=O)[O-])c2)CC1	i	-1	28	-5	-4	i	52*	-44*
Cc1cc2oc(C(=O)Nc3ccc(S(=O)(=O)Nc4onc(C)c4C)cc3)cc(=O)c2cc1Cl	i	1	10	-5	-2	i	37*	-35*
COc1ccc(N2CCCN(CC(=O)Nc3ccc(Cl)c(Cl)c3)CC2)cc1	·	·	·	17	·	·	·	·
COc1cc2c(cc1OC)C(c1cccs1)N(C(=S)NC(C)C)CC2 (stereo not given)	i	0	-11	-7	-7	8.7*	14*	i
Cc1ccc(C(=O)c2cc([N+](=O)[O-])ccc2N2CCCCC2)cc1	i	0	11	-73	-2	i	31*	i
Cc1cccc(OCC(=O)Nc2ccccc2N2CCN(C)CC2)c1	i	3	2	1	-3	11*	36*	i
CN(C(=O)CCc1ccccc1)c1nnc(-c2ccncc2)s1	i	1	10	-3	-5	7.4*	28*	-30*
O=C(COc1ccc(F)cc1Cl)Nc1nnc(-c2ccc(F)c(F)c2)o1	·	·	·	10	·	·	·	·
Cc1ccc2ncnc(Nc3ccccc3)c2c1	i	1	-5	0	0	i	·	·
O=C(CSc1ncn[nH]1)c1ccc(OC(F)F)cc1	i	-4	6	1	0	7.2*	1	i
Cc1cc(NCCN(C)C)n2nc(-c3cccs3)cc2n1	i	1	-3	-20	-7	10*	47*	-89*
SMILES	CHT inh	NR2E3 ag-1	NR2E3 ag-2	NR2F2 inh	GalR3 antag	CHT allo act	CHT activ conf	HEK293 MP dye
Cc1ccc(CNC(=O)OC(C)(C)C)c(/C=C/S(=O)(=O)NCc2ccc(F)cc2)c1	·	·	·	6	·	·	·	·
C=CCn1c(COc2ccc(C)cc2)nnc1SCC(=O)Nc1cc(Cl)cc(Cl)c1	·	·	·	-16	·	·	·	·
O=C(N/N=C/c1ccncc1)c1cccc([N+](=O)[O-])c1	i	-2	·	-7	-5	i	49*	-51*
CCN(CC)CCNc1cc(C)c(C#N)c2nc3ccccc3n12	i	-1	15	11	-8	i	42*	-81*
O=C(O)COc1ccc(/C=C/c2nc3ccc([N+](=O)[O-])cc3s2)cc1	i	1	-43	-4	0	6.7*	46*	-52*
CCOc1ccc(-n2c(SCC(=O)Nc3ccc(S(=O)(=O)Nc4cc(C)nc(C)n4)cc3)nnc2-c2cccc(C)c2)cc1	·	·	·	9	·	·	·	·
CCC(=O)N1CCc2cc(Br)c(S(=O)(=O)NCCCN(CC)Cc3ccccc3)cc21	·	·	·	11	·	·	·	·
Cn1c(=O)c(=O)n(C)c2cc([N+](=O)[O-])c(N3CCOCC3)cc21	i	4	-5	23	-9	6.5*	66*	-61*
O=C1[C@@H](C2CC2)[C@@H]2c3ccccc3C=NN2[C@@H]2c3ccccc3C=NN12	·	·	·	-13	·	·	·	·
COC(=O)[C@H](C)NC(=O)[C@H](CC(C)C)NC(=O)OC(C)(C)C	·	·	·	7	·	·	·	·
CCOC(=O)c1c(NC(=O)c2ccco2)n(C2CCCCC2)c2nc3ccccc3nc12	i	7	-14	14	-4	7.3*	42*	i
Cc1cccc(C(=O)N[C@@H]2CC[C@@]34CCCN3C(=O)CCC[C@H]4[C@H]2C)c1	·	·	·	-11	·	·	·	·
CC(=O)N1CCN(C(=O)c2cccc(S(=O)(=O)N3CCN(c4ccccc4)CC3)c2)CC1	·	5	15	10	-7	·	·	·
CCc1cccc(C)c1NC(=S)NCCc1c(C)[nH]c2ccc(C)cc12	i	1	-11	6	2	i	·	·
COc1ccccc1NC(=O)c1ccc(-c2ccc(Br)cc2)o1	i	5	-14	-18	1	i	·	·
CCCCCC(=O)NC1CCCCN(Cc2ccc(C)cc2)C1=O (stereo not given)	·	·	·	-14	·	·	·	·
CCOc1ccc(N=Nc2c(=O)[nH]n3c(C)cc(C)nc23)cc1	i	-10	5	11	0	i	42*	-49*
Cc1ccc(C(=O)N(C)c2nnc(-c3ccncc3)s2)cc1	i	-1	-33	12	-4	i	·	·
CC(=O)c1cc(-c2ccccc2S(=O)(=O)NC(C)(C)C)c(=O)n2c1CCC2	·	·	·	8	·	·	·	·
